Source: PubChem
bCat nuc transl – beta-catenin nuclear translocation modulation; HeLa beta-catenin nuclear translocation, immunofluorescence imaging; nuclear translocation activity, % at 5 µM; 190,000 tested, 0.3% active; AID 1665;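 active = nuclear translocation activity above 50% at 5 µM, with a well cell count of 50 or more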;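 note: per-cell ratio of nuclear to cytoplasmic median beta-catenin stain intensity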
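Technique: fluorescence imaging of beta-catenin antibody stain plus DAPI / Material: human HeLa cell line / Incubation: compound treatment 24 h, 37°C, 5% CO2 / Read-out basis: % activation of per-cell nuclear versus cytoplasmic median beta-catenin signal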
Dynein transport – dynein cargo transport inhibition; 3617.4 mouse cells, GR-EGFP nuclear translocation imaging; test concentration mostly 20 µM; stimulated with dexamethasone, 1 µM; hits give low values; z-score, hits read low; 220,000 tested, 0.47% active; AID 1381;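 active = plate z-score of nuclear minus cytoplasmic receptor signal below a set negative limit, without overly bright fluorescence or cell loss, cut at about -3.5 in these data, passing the limit was not always enough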;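 note: z-score of nuclear minus cytoplasmic ring GR-EGFP intensity difference per well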
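Medium: Induction medium lacking tetracycline, stripped serum | Probe or stimulus: 1.0 µM final dexamethasone stimulus | Schedule: 48 h induction, then 1 h compound, then 30 min agonist, 37 °C | Signal: Automated 10x imaging of fixed Hoechst-stained cells | Evaluation: Per-cell GR-EGFP intensity, nucleus versus surrounding cytoplasmic ring, well-averaged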
Insulin prom up – MIN6 insulin promoter up-regulation. z-score at 5 µM. AID 1625. 190,000 tested, 0.3% active. MIN6 insulin promoter-GFP reporter, high-content imaging; hits give high values;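 active = z-score above 3 at 5 µM with at least 500 cells counted in the well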
MT stabilizer – microtubule stabilization, imaging screen; 200,000 tested, 0.83% active; HeLa tubulin immunostaining HCS, 24 h; share of cells brighter than vehicle mean+2SD; AID 2205; % tubulin-high responders, % at 10 µM;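 active = plate Z-score above 3 for both tubulin-high and condensed-nucleus cell shares, with cell loss under 80%, at 10 µM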;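 note: anti alpha tubulin signal scored within the nucleus-defined area of each cell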
Autophagy mod – alters autophagy in cells. MEF GFP-LC3 puncta imaging; test concentration mostly 10 µM. 190,000 tested, 0.98% active. calls only at 10 µM (by protocol);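 active = percentage of spot-positive cells more than 3 SD above its plate mean, without a fluorescence outlier flag or 80% toxicity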
Each line names hits and unclear results; the compound was inactive in the other large screens. An excerpt weighted towards active compounds, which were near 2.3% of everything screened.

COc1ccc(Cl)cc1NC(=O)CN(C)CC(=O)Nc1ccccc1N1CCOCC1	bCat nuc transl 86, MT stabilizer 22
CCOC(=O)/C(=C/C=C1\Sc2cc(OCC)c(OCC)cc2N1CC)C(C)=O	Insulin prom up 16, Autophagy mod active (no result: bCat nuc transl)
Cc1c(NC(=O)c2cc(C3CC3)on2)c(=O)n(-c2ccccc2)n1C	Autophagy mod active (no result: bCat nuc transl)
CCCCSc1nc2c(cnn2-c2ccc(C)c(C)c2)c(=O)[nH]1	Autophagy mod active (no result: bCat nuc transl)
Fc1ccc(C2CC(c3ccco3)=NN2c2ccccc2)cc1 (centres undefined)	Insulin prom up 3.5
Cc1cc(C)nc(SCSc2nc(C)cc(C)n2)n1	Insulin prom up 4.5
Cc1scc(C(=O)N2CCN(c3ccc(Cl)cc3)CC2)c1C	none
CN(CC1CCCO1)S(=O)(=O)c1ccc(C(=O)Nc2nccs2)cc1 (centres undefined)	none (no result: MT stabilizer, Autophagy mod)
Cc1ccnc(NC(c2ccccn2)c2c(C)[nH]c3ccccc23)c1 (centres undefined)	none
COc1cc(C(=O)N/N=C/c2ccsc2C)cc(OC)c1OC	bCat nuc transl 163
CCOC(=O)CC(NC(=O)Cn1nnc(-c2ccccc2F)n1)c1ccccc1Cl (centres undefined)	none
CCOC(=O)N1CCC(NC(=O)CNS(=O)(=O)c2ccc(Br)s2)CC1	MT stabilizer 20
CCC12CSc3nc(Cl)ccc3N1C(=O)C(=O)N2C (centres undefined)	none (no result: MT stabilizer, Autophagy mod)
CCOC(=O)NC(=O)CSc1nc(C)cc(C(F)(F)F)c1C#N	none
O=C(CCl)N(c1ccccc1)C1CCCCC1	Autophagy mod inconclusive
CC1CCc2cccc3c2N1c1cc(C#N)c(C#N)cc1O3 (centres undefined)	Autophagy mod active (no result: bCat nuc transl, Insulin prom up)
COc1ccc(Nc2nc(-c3sc(NC(C)=O)nc3C)cs2)cc1	MT stabilizer 23 (no result: bCat nuc transl)
Cc1oc(C)c2c(=O)ccc3c(c12)OC(N)=C(C#N)C3c1ccccc1 (centres undefined)	Autophagy mod active (no result: Insulin prom up)
Cc1ccc(S(=O)(=O)Oc2ccc(/C=N/NC(=O)c3cccnc3)cc2)cc1	none
O=c1c2ccccc2nc(/C=C/c2ccc([N+](=O)[O-])cc2)n1CCCO	none
O=C(c1ccccc1)c1ccccc1C(=O)N1CCN(C(=O)c2ccccc2)CC1	none
CC(C)(C)C(=O)Cn1ncc(N2CCCC2)c(Br)c1=O	none
N#CC1=C(SCC(=O)Nc2ccccc2)NC(=O)CC1c1ccco1 (centres undefined)	MT stabilizer 50.0, Autophagy mod active (no result: bCat nuc transl, Insulin prom up)
O=C(O)/C=C/C(=O)Nc1ccc2nccnc2c1	none
C#CCOc1ccc(C2C3=C(COC3=O)Nc3cc4c(cc32)OCO4)cc1OC (centres undefined)	bCat nuc transl 61.0
O=[N+]([O-])c1ccc(N/N=C\c2cccnc2)nc1	none
O=C(c1ccc2c(Cl)c3c(nc2c1)CCCC3)N1CCC(N2CCCCC2)CC1	none
CSc1ccccc1C(=O)N1CCN(c2cccc(Cl)c2)CC1	MT stabilizer 21
COc1ccc2[nH]c3c(N4CCc5ccccc5C4)ncnc3c2c1	bCat nuc transl 115 (no result: Insulin prom up, MT stabilizer, Autophagy mod)
COc1ccc(CC(=O)NC(C)(C)CC(C)=O)cc1OC	none
CC1=NN(c2cccc(C(=O)O)c2)C(=O)/C1=C\C=C\c1ccco1	Dynein transport -4.6 (no result: Insulin prom up)
CN1CCN(c2ccc([N+](=O)[O-])cc2C(=O)c2ccccc2)CC1	none
CCOc1ccc(/C=C/C(O)=C2/C(=O)NC3(C)CC2c2ccccc2O3)cc1OC (centres undefined)	Autophagy mod active (no result: bCat nuc transl)
COC(=O)[C@@]1(Cc2ccc(OC)cc2)[C@@H]2C(=CC(=O)[C@H]2CC(=O)C(=O)N(C)C)CN1C(=O)c1ccccc1	Dynein transport -4.8
COc1ccc([N+](=O)[O-])cc1NC(=O)c1ccc(N2C(=O)CCC2=O)cc1	none (no result: MT stabilizer, Autophagy mod)
O=C(O)CCCN1C(=O)/C(=C/c2ccc(-c3nc4ccccc4s3)o2)SC1=S	none
CCC1COC(c2cccn2Cc2ccccc2Cl)=N1 (centres undefined)	Autophagy mod active
CN1CCCC(C#CC(O)(c2ccccc2)c2ccccc2)C1 (centres undefined)	none
CN(C(=S)NC1CCCCC1)C1(c2ccccc2Cl)CCCCC1=O (centres undefined)	Autophagy mod active
Cn1c(=O)[nH]c(=O)c2c1nc(N1CCCC1)n2CCCSc1nc2ccccc2o1	none (no result: bCat nuc transl, Insulin prom up)
O=C(CSCc1c(F)cccc1Cl)Nc1cccnc1	Autophagy mod active
CC1CCCCN1c1cc(C#N)c(C#N)cc1[N+](=O)[O-] (centres undefined)	none
O=C(c1ccco1)N1N=C(c2ccc(Br)cc2)CC1(O)C(F)(F)F (centres undefined)	none
CCOC(=O)C1(CC2CCCCO2)CCN(S(=O)(=O)c2ccsc2)CC1 (centres undefined)	none
CCc1ccc2[nH]c(=O)c(CN(Cc3ccc(OC)cc3)Cc3nnnn3CCOC)cc2c1	Autophagy mod active
Cc1cccc(OCc2n[nH]c(=S)n2C2CCCCC2)c1	MT stabilizer 32 (no result: Insulin prom up)
Cc1[nH]c(=S)[nH]c(=O)c1Cc1ccc(OCC(C)C)cc1	MT stabilizer 14.8 (no result: Insulin prom up)
COc1ccc(/C=N/NC(=O)c2cccnc2)cc1CN1CCc2ccccc2C1	none (no result: MT stabilizer, Autophagy mod)
CC(C)C(=O)N1CCN(c2ccc(NC(=O)c3ccc(Br)o3)cc2)CC1	none
Cc1c(Cl)cccc1NC(=O)CSC(N)=O	none
CCOc1ccccc1NC1=CC(=O)CC(c2ccccc2)C1 (centres undefined)	MT stabilizer 25
Cc1cccc(-n2nnnc2SCC(=O)Nc2cccc(S(N)(=O)=O)c2)c1	none (no result: MT stabilizer, Autophagy mod)
CC(=C/C(=O)O)/C(=C\c1ccc(Br)o1)C(=O)O	none (no result: MT stabilizer, Autophagy mod)
Cc1cc(C)c2nc(/N=C(\N)NC(=O)c3ccccc3)nc(C)c2c1	none (no result: MT stabilizer, Autophagy mod)
Clc1ccc(C2=CSC3=NCCN23)cc1Cl	Autophagy mod active
COc1ccc(Cc2nnc(Nc3c(C)cccc3C)o2)cc1OC	none (no result: MT stabilizer, Autophagy mod)
CC(=O)c1ccc(N2CCN(C(=O)c3ccc4c(Cl)c5c(nc4c3)CCCC5)CC2)cc1	Dynein transport -3.6
CCn1cc(C(=O)NCCN(C)CCc2ccccc2)c(=O)c2cc(S(=O)(=O)N(C)C)ccc21	Insulin prom up 3.9
C/C(CC(=O)Nc1ccc([N+](=O)[O-])cc1)=N/NC(=O)C1C2CCCCC21 (centres undefined)	none (no result: MT stabilizer, Autophagy mod)
OCCNc1c2ccccc2nc2c(F)c(F)c(F)c(F)c12	bCat nuc transl 56.4
Cc1ccc(C(=O)c2cc([N+](=O)[O-])ccc2N2CCN(C)CC2)cc1	bCat nuc transl 70.6, MT stabilizer 40.8
C=CCCC(=O)Nc1nc(C)c(-c2csc(Nc3ccccc3OC)n2)s1	bCat nuc transl 56
O=Cc1ccccc1OCc1nnsc1Cl	none
C/C(=N\NC(N)=S)C1C2C3CC4C5CC(C42)C1C53 (centres undefined)	MT stabilizer 7.4
Nc1c(C(=O)Nc2ccc(S(=O)(=O)N3CCCC3)cc2)sc2nc3cc4c(cc3cc12)CCC4	MT stabilizer 27.8, Autophagy mod active
CC(=C/C(=O)O)/C=C/c1ccc([N+](=O)[O-])cc1	none
